Converted amounts (≈) assume the structure as drawn. The source made the active and inactive calls. The calls are words filed in the database; no cut-off is given here.

Test [1] deals with Pseudomonas luteola. The test is described as follows: Antimicrobial activity against Pseudomonas luteola LAM expressing blaLUT-1 by Etest method. It counts as functional.
In test [2] the test system is Pseudomonas luteola. The test is described as follows: Antimicrobial activity against Pseudomonas luteola expressing blaLUT-2 to blaLUT-6 by Etest method. It counts as functional.
In test [3] the test system is Escherichia coli. Description: Antimicrobial activity against Escherichia coli DH10B transfected with pBK-L3 expressing blaLUT-1 by Etest method. To be noted: K-12 DH10B. It counts as functional.
The test system of test [4] is Pseudomonas luteola. Description: Antimicrobial activity against Pseudomonas luteola by disk diffusion method. It counts as functional. The method in brief:
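Disk diffusion panel of 32 antimicrobial drugs tested on P. luteola clinical isolates and the type strain. Isolates were identified by API-20 NE and by sequencing of PCR-amplified rrs and rpoB.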
(Agar diffusion results depend on both activity and mobility in agar.)

Test [5] deals with Escherichia coli. The test is described as follows: Antimicrobial activity against Escherichia coli DH10B by Etest method. It counts as functional. Conditions: K-12 DH10B.
The test system of test [6] is Pseudomonas luteola. Description: Antimicrobial activity against Pseudomonas luteola LAM expressing blaLUT-1 at 2:1 ratio of compound to clavulanic acid by Etest method. It counts as functional.
In test [7] the test system is Pseudomonas luteola. The test is described as follows: Antimicrobial activity against Pseudomonas luteola expressing blaLUT-2 to blaLUT-6 at 2:1 ratio of compound to clavulanic acid by Etest method. It counts as functional.
The subject of test [8] is Escherichia coli. Description: Antimicrobial activity against Escherichia coli DH10B transfected with pBK-L3 expressing blaLUT-1 at 2:1 ratio of compound to clavulanic acid by Etest method. It counts as functional. To be noted: K-12 DH10B.
For test [9], the system named is Escherichia coli. The test is described as follows: Antimicrobial activity against Escherichia coli DH10B at 2:1 ratio of compound to clavulanic acid by Etest method. It counts as functional. Conditions: K-12 DH10B.
Test [10] deals with Pseudomonas luteola. Description: Antimicrobial activity against Pseudomonas luteola LAM expressing blaLUT-1 by Etest method in presence of 4 ug/ml clavulanic acid. It counts as functional.
Test [11] concerns Pseudomonas luteola. Description: Antimicrobial activity against Pseudomonas luteola expressing blaLUT-2 to blaLUT-6 by Etest method in presence of 4 ug/ml clavulanic acid. It counts as functional.
Test [12] concerns Escherichia coli. The test is described as follows: Antimicrobial activity against Escherichia coli DH10B by Etest method in presence of 4 ug/ml clavulanic acid. It counts as functional. To be noted: K-12 DH10B.
In test [13] the test system is Escherichia coli. The test is described as follows: microbe, parasite or virus in culture. To be noted: K-12 DH10B.

`CO/N=C(\C(=O)N[C@@H]1C(=O)N2C(C(=O)[O-])=C(C[N+]3(C)CCCC3)CS[C@H]12)c1csc(N)n1`: the MIC in the test on Pseudomonas luteola [1] came to 0.5 µg/mL (≈ 1.04 µM); with Pseudomonas luteola [2], 1 µg/mL (≈ 2.08 µM); in the test with Escherichia coli [3] it was 0.5 µg/mL (≈ 1.04 µM).
Regarding `COc1cc(Cc2cnc(N)nc2N)cc(OC)c1OC`, the outcome with Pseudomonas luteola [4] was inactive.
Regarding `Cn1nnnc1SCC1=C(C(=O)O)N2C(=O)[C@@H](NC(=O)[C@H](O)c3ccccc3)[C@H]2SC1`, the outcome with Pseudomonas luteola [4] was inactive.
For `O=C(N[C@H](CO)[C@H](O)c1ccc([N+](=O)[O-])cc1)C(Cl)Cl`, the outcome in the test on Pseudomonas luteola [1] was inactive.
In the case of `CC1(C)S[C@@H]2[C@H](NC(=O)[C@H](N)c3ccc(O)cc3)C(=O)N2[C@H]1C(=O)O` [AMOXICILLIN], the MIC against Pseudomonas luteola [1] was 4 µg/mL (≈ 10.9 µM); in the test on Pseudomonas luteola [2], 4 µg/mL (≈ 10.9 µM); with Escherichia coli [3], 128 µg/mL (≈ 350 µM); against Escherichia coli [5], 4 µg/mL (≈ 10.9 µM); in the test with Pseudomonas luteola [6] it was 1 µg/mL; in the test on Pseudomonas luteola [7] it was 1 µg/mL. For the same compound, the MIC in the test with Escherichia coli [8] and with Escherichia coli [9] was 4 µg/mL in each case.
With `C[C@H]1[C@H](NC(=O)/C(=N\OC(C)(C)C(=O)O)c2csc(N)n2)C(=O)N1S(=O)(=O)O` [AZTREONAM], the values for the MIC with Pseudomonas luteola [1], in the test on Pseudomonas luteola [2] and in the test on Escherichia coli [3] were 2 µg/mL (≈ 4.59 µM), 4 µg/mL (≈ 9.19 µM) and 2 µg/mL (≈ 4.59 µM), respectively.
As to `CO/N=C(\C(=O)N[C@@H]1C(=O)N2C(C(=O)O)=C(COC(C)=O)CS[C@H]12)c1csc(N)n1` [CEFOTAXIME], the MIC is 1 µg/mL (≈ 2.2 µM) against Pseudomonas luteola [1]; 2 µg/mL (≈ 4.39 µM) against Pseudomonas luteola [2]; 1 µg/mL (≈ 2.2 µM) in the test with Escherichia coli [3]; less than 0.06 µg/mL with Escherichia coli [5]; 1 µg/mL with Pseudomonas luteola [10]; 1 µg/mL with Pseudomonas luteola [11]. The results for the MIC in the test on Escherichia coli [12] and against Escherichia coli [13] were less than 0.06 µg/mL and 0.06 µg/mL (≈ 0.132 µM), respectively.
Consider `CO[C@@]1(NC(=O)Cc2cccs2)C(=O)N2C(C(=O)O)=C(COC(N)=O)CS[C@@H]21` [CEFOXITIN], for which the MIC in the test on Pseudomonas luteola [1] was 32 µg/mL (≈ 74.9 µM); in the test with Pseudomonas luteola [2], 32 µg/mL (≈ 74.9 µM); against Escherichia coli [3] it was 4 µg/mL (≈ 9.36 µM); against Escherichia coli [5], 4 µg/mL (≈ 9.36 µM).

Source of the values: ChEMBL document CHEMBL1212770, “Molecular and biochemical characterization of the natural chromosome-encoded class A beta-lactamase from Pseudomonas luteola” (Antimicrob Agents Chemother, 2010).
